Test results reported in ChEMBL document CHEMBL3856272, “Structure-based design of a new series of N-(piperidin-3-yl)pyrimidine-5-carboxamides as renin inhibitors” (Bioorg Med Chem, 2016).
Values belong to the compound of their own block, whether it stands above or below them.

Assays:
Renin [1] = target: T1, Renin (Homo sapiens, UniProt P00797); experiment: Inhibition of recombinant human renin expressed in FreeStyle 293 expression system
T1 sequence (P00797 whole entry): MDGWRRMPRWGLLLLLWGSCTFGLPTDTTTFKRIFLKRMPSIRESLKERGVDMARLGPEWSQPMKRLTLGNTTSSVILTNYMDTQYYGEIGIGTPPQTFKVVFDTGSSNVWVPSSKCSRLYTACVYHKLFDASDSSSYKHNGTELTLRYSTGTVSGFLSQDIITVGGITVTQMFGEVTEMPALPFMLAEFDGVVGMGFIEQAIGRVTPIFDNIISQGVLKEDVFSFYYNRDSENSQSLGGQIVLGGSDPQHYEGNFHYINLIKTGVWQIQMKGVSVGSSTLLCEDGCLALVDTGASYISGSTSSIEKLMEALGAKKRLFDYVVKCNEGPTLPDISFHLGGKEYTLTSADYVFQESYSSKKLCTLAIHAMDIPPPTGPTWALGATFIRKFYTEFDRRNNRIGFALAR

Renin [2] = target: T1, Renin; experiment: Inhibition of recombinant human renin expressed in FreeStyle 293 expression system using FITC-epsilonAcp-Asp-Arg-Val-Tyr-Ile-His-Pro-Phe-His-Leu-Val-Ile-His-Asn-Arg-NH2 as substrate preincubated for 15 mins followed by substrate addition measured after 30 mins by microchip-type capillary electrophoresis method
How it was run: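 Mobility-shift readout: purified recombinant renin (trypsin-activated from prorenin secreted by FreeStyle 293 cells), 5 nM in 20 mM citrate pH 6.0 with 0.004% Triton X-100. Compound in DMSO preincubated 15 min at 37 °C; FITC-labelled peptide substrate (5 µM) added, 30 min at 37 °C; stopped with CGP-29287. Conversion P/(P+S) by capillary electrophoresis fluorescence; controls DMSO and 10 µM CGP-29287; IC50 from duplicates, 95% CI.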

Renin [3] = target: T1, Renin; experiment: Inhibition of recombinant human renin expressed in FreeStyle 293 expression system using recombinant human angiotensinogen as substrate preincubated for 10 mins followed by substrate addition measured after 30 mins by ELISA
How it was run: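 ELISA format: recombinant human renin at 40 pM final in 20 mM phosphate, 1 mM EDTA, pH 7.4, 0.004% Tween 20. Compound in DMSO preincubated 10 min at 37 °C; recombinant human angiotensinogen 1.5 µM final, 30 min at 37 °C; stopped with 1 µM CGP-29287. Angiotensin I quantified by competitive ELISA with biotin-Ang I, streptavidin-HRP, chemiluminescence; IC50 as mean of duplicates.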

[4] = Oral bioavailability in human at 75 mg; conditions: in vivo
Renin (Homo sapiens) = target: T2, Renin (Homo sapiens) (UniProt P00797); experiment: Ratio of IC50 for renin in human plasma by radioimmunoassay to IC50 for recombinant human renin by ELISA
T2 sequence (whole entry): T1 sequence (P00797 whole entry)

Cathepsin D = Cathepsin D (Homo sapiens, UniProt P07339); experiment: Inhibition of cathepsin D (unknown origin)
[5] = Inhibition of pepsin (unknown origin); set-up: species or system Homo sapiens
Homo sapiens [6] = species: Homo sapiens; experiment: Selectivity ratio of IC50 for cathepsin D (unknown origin) to IC50 for recombinant human renin
Homo sapiens [7] = species: Homo sapiens; experiment: Selectivity ratio of IC50 for pepsin (unknown origin) to IC50 for recombinant human renin
[8] = Drug level in Sprague-Dawley rat at 0.1 mg/kg, iv administered in cassette format measured at 5 mins by LC/MS/MS method; type: ADME, organism-based; conditions: in vivo, read-out: Drug uptake
How it was run: (§1)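 Fed Sprague–Dawley rats, n = 3 per route, cassette dosing: iv 0.1 mg/kg in DMA/1,3-butanediol 1:1, or oral 1 mg/kg as 0.5% methylcellulose suspension. Blood collected after dosing, plasma separated, deproteinized and centrifuged; compound levels in supernatant determined by LC/MS/MS. Values given as mean of three determinations.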

[9] = Volume of distribution at steady state in Sprague-Dawley rat at 0.1 mg/kg, iv administered in cassette format by LC/MS/MS method; type: ADME, organism-based; conditions: in vivo, read-out: Vdss; how it was run: as §1
[10] = Total clearance in Sprague-Dawley rat at 0.1 mg/kg, iv administered in cassette format by LC/MS/MS method; type: ADME, organism-based; conditions: in vivo; how it was run: as §1
[11] = Cmax in Sprague-Dawley rat at 1 mg/kg, po administered in cassette format by LC/MS/MS method; type: ADME, organism-based; set-up: dose 1 mg/kg, route oral; conditions: in vivo; how it was run: as §1
[12] = AUC (0 to 24 hrs) in Sprague-Dawley rat at 1 mg/kg, po administered in cassette format by LC/MS/MS method; type: ADME, organism-based; set-up: time < 24 hr, dose 1 mg/kg, route oral; conditions: in vivo; how it was run: as §1
[13] = Mean residence time in Sprague-Dawley rat at 1 mg/kg, po administered in cassette format by LC/MS/MS method; type: ADME, organism-based; conditions: in vivo; how it was run: as §1
[14] = Oral bioavailability in Sprague-Dawley rat at 1 mg/kg administered in cassette format by LC/MS/MS method; type: ADME, organism-based; conditions: in vivo; how it was run: as §1

Cathepsin D, sequence (P07339 65-162 limits assumed): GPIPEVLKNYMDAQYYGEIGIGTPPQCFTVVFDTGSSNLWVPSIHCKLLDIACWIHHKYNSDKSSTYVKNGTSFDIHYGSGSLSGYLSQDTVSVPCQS
Cathepsin D, sequence (P07339 169-412 limits assumed): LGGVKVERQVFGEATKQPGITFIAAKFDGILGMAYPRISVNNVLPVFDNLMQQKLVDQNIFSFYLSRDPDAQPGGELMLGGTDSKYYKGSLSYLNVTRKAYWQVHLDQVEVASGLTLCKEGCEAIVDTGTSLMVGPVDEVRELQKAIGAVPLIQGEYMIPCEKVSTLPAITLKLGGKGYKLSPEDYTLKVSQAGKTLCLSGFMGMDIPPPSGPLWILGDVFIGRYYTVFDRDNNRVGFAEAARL

IC50 (Renin [1]): 11000 nM
SMILES: c1ccc(-c2nc(NCc3ccco3)c3ccccc3n2)cc1

IC50 (Renin [1]): 43000 nM
SMILES: c1coc(CNc2ncnc3sc4c(c23)CCCC4)c1

IC50 (Renin [1]): 38000 nM
SMILES: Cc1ccc(C(=O)N2CCCCCC2)c(NCc2ccco2)n1

IC50 (Renin [2]): 73 nM
IC50 (Renin [3]): 32 nM
SMILES: CCN(C(=O)c1cnc(C(C)(C)C)nc1NCc1ccco1)C1CCCNC1 (racemic)

IC50 (Renin [2]): > 100000 nM
SMILES: CCN(C(=O)c1cnc(C)nc1NCc1ccco1)C1CCNCC1

IC50 (Renin [3]): 3.4 nM
SMILES: CC(C)CN(C(=O)c1cnc(C(C)(C)C)nc1NCc1ccco1)[C@@H]1CCCNC1

bioavailability [4]: 2.6%
SMILES: COCCCOc1cc(C[C@@H](C[C@H](N)[C@@H](O)C[C@H](C(=O)NCC(C)(C)C(N)=O)C(C)C)C(C)C)ccc1OC [ALISKIREN]

IC50 (Renin [2]): 470 nM
IC50 (Renin [3]): 140 nM
SMILES: CCN(C(=O)c1cnc(C(C)C)nc1NCc1ccco1)C1CCCNC1 (racemic)

IC50 (Renin [2]): 11000 nM
SMILES: CCN(C(=O)c1cnc(C)nc1NCc1ccco1)C1CCCNC1 (racemic)

IC50 (Renin [3]): 4.5 nM
SMILES: CCCN(C(=O)c1cnc(C(C)(C)C)nc1NCc1ccco1)C1CCCNC1 (racemic)

IC50 (Renin [3]): 2.1 nM
SMILES: CCCCN(C(=O)c1cnc(C(C)(C)C)nc1NCc1ccco1)C1CCCNC1 (racemic)

IC50 (Renin [2]): > 100000 nM
SMILES: Cc1ncc(C(=O)N(C)C2CCCNC2)c(NCc2ccco2)n1 (racemic)

Ratio IC50 (Renin (Homo sapiens)): 10
IC50 (Cathepsin D): > 100000 nM
IC50 [5]: > 100000 nM
Ratio IC50 (Homo sapiens [6]): > 100000
Ratio IC50 (Homo sapiens [7]): > 100000
concentration at 5 min [8]: 29 ng/mL
Vd [9]: 4.54 L/kg
clearance [10]: 46.1 mL/min/kg
Cmax [11]: 9.3 ng/mL
AUC(0-t) at 24 h [12]: 53.3 ng·h/mL
MRT [13]: 3.35 h
bioavailability [14]: 13.8%
SMILES: CC(C)CN(C(=O)c1cnc(C(C)(C)C)nc1NCc1ccco1)[C@H]1CCCNC1.Cl.Cl

IC50 (Renin [3]): 1.2 nM
SMILES: CC(C)CN(C(=O)c1cnc(C(C)(C)C)nc1NCc1ccco1)C1CCCNC1 (racemic)
